Source: ChEMBL document CHEMBL1122366, “Potential antiatherosclerotic agents. 3. Substituted benzoic and non benzoic acid analogues of cetaben” (1983)

Key:
[1] = molecular target: T1, Sterol O-acyltransferase 1 (Rattus norvegicus) (UniProt O70536); assay: In vitro inhibition of acyl coenzyme A:cholesterol acyltransferase; set-up: concentration or dose not given beside the values; settings: concentration not given here
T1 sequence (whole entry): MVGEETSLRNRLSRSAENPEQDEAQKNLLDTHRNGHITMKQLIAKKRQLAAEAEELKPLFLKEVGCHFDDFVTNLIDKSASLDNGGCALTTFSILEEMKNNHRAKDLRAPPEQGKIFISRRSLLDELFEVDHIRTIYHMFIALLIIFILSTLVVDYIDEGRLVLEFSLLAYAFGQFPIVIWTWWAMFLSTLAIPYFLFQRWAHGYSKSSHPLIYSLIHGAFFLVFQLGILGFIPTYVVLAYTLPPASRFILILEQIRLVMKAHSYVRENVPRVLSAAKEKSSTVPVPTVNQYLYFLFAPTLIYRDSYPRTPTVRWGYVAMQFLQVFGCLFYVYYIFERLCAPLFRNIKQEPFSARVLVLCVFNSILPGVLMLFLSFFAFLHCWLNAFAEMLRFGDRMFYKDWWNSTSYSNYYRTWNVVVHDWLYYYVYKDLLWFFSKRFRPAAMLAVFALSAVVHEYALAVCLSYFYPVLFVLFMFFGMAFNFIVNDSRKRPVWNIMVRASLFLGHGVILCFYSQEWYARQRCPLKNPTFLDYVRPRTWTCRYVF
Method in brief: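 Enzyme fatty acyl-CoA:cholesterol acyltransferase (ACAT), assayed in vitro at a single drug concentration of 5.2 μg/mL. The value is the mean percent inhibition of enzyme activity.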

[2] = test system: Rattus norvegicus; assay: In vivo triglyceride lowering activity when dosed at 0.03 % of the diet; format: functional
Method in brief: (§1)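 Normal rats were dosed in the diet. Serum sterol and triglyceride levels were measured and expressed as the mean percent of control values. Significance versus control was reported at p < 0.05, 0.01 and 0.001.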

[3] = test system: Rattus norvegicus; assay: In vivo sterol lowering activity when dosed as 0.01 % of the diet; format: functional; method in brief: as §1
[4] = test system: Rattus norvegicus; assay: In vivo sterol lowering activity when dosed as 0.03 % of the diet; format: functional; method in brief: as §1
[5] = test system: Rattus norvegicus; assay: In vivo sterol lowering activity at dose of 0.10 % of the diet; format: functional; method in brief: as §1
[6] = test system: Rattus norvegicus; assay: In vivo triglyceride lowering activity when dosed as 0.01 % of the diet; format: functional; method in brief: as §1
[7] = test system: Rattus norvegicus; assay: In vivo triglyceride lowering activity dosed at 0.10 % of the diet.; format: functional; method in brief: as §1

| SMILES | inhibition [1] [%] | serum triglyceride level, percent of control [2] [%] | serum sterol level, % of control [3] [%] | serum sterol level, percent of control [4] [%] | serum sterol level, percent of control [5] [%] | serum triglyceride level, percent of control [6] [%] | serum triglyceride, percent of control [7] [%] |
| --- | --- | --- | --- | --- | --- | --- | --- |
| CCCCCCCCCCCCCCCCNc1ccc(C(=O)OCC(=O)OCC)cc1 | 15 | 76 | <80 | <81 | <66 | 92 | 72 |
| CCCCCCCCCCCCCCCCNc1ccc(C2SCCCS2)cc1 | 9 | 114 | 102 | 92 | 93 | 105 | 91 |
| CCCCCCCCCCCCCCCCNc1cc(C(=O)[O-])c(C(=O)[O-])c(C(=O)[O-])c1.[Na+].[Na+].[Na+] | < 24 | <68 | 100 | 100 | 97 | 82 | 93 |
| CCCCCCCCCCCCCCCCNc1ccc(C2=NCCO2)cc1 | 0 | 94 | 100 | 100 | 86 | 103 | 76 |
| CCCCCCCCCCCCCCCCNc1ccc(C(=O)N2CCCCCC2)cc1 | < 61 | 90 | 110 | 105 | 106 | 72 | 68 |
| CCCCCCCCCCCCCCCCNc1ccc(C(=O)Oc2ccccc2)cc1 | 0 | 76 | 89 | 85 | <84 | 105 | <76 |
| CCCCCCCCCCCCCCCCNc1ccc(C(=O)CC(=O)OCC)cc1 | 2 | <53 | 105 | <83 | <85 | 71 | <30 |
| CCCCCCCCCCCCCCCCNc1ccc(C(=O)Nc2ccc(C(=O)O)cc2)cc1 | 12 | 121 | 95 | <87 | 100 | 85 | 103 |
| CCCCCCCCCCCCCCCCNc1ccc(C(C)=O)cc1 | 14 | 88 | 129 | 119 | 98 | 84 | 78 |
| CCCCCCCCCCCCCCCCNc1ccc(CCC(=O)O)cc1 | 50 | <50 | 88 | <80 | 92 | <59 | <37 |
| CCCCCCCCCCCCCCCCNc1ccc(C(=O)OCC)c(C(=O)OCC)c1 | < 37 | 93 | 98 | 99 | 90 | 86 | <72 |
| CCCCCCCCCCCCCCCCNc1ccc(C(=O)OCCCO)cc1 | 14 | <74 | 94 | <82 | <68 | <67 | <46 |
| CCCCCCCCCCCCCCCCNc1ccc(C(=O)C(C#N)C(=O)OCC)cc1 (stereo not given) | < 40 | 90 | 115 | 100 | 100 | 83 | 105 |
| CCCCCCCCCCCCCCCCNc1ccc(C(=O)NCC(=O)O)cc1 | < 64 | <70 | <77 | 87 | <77 | 76 | <48 |
| CCCCCCCCCCCCCCCCNc1ccc(C(=O)CC(=O)C(=O)OC)cc1 | < 43 | 77 | 92 | 96 | 85 | 101 | 81 |
| CCCCCCCCCCCCCCCCNc1ccc(C(=O)[O-])c(C(=O)[O-])c1.[Na+].[Na+] | 63 | 85 | 100 | 105 | 101 | 110 | <67 |
| CCCCCCCCCCCCCCCCNc1ccc(C(=O)NCCC(=O)O)cc1 | 49 | 78 | <90 | 93 | <86 | 99 | <55 |
| CCCCCCCCCCCCCCCCNc1ccc(C=O)cc1 | < 30 | <64 | 91 | 92 | <85 | <66 | <53 |
| CCCCCCCCCCCCCCCCNc1ccc(C(=O)NCCS(=O)(=O)O)cc1 | < 45 | 71 | 91 | 90 | <80 | <67 | <56 |
| CCCCCCCCCCCCCCCCNc1ccc(C(=O)OCC(O)COC(=O)c2cccnc2)cc1 (stereo not given) | 0 | 83 | 103 | 108 | 84 | 93 | <63 |
